In brackets after ≈: the same amount, converted by molar mass. Each block holds one compound with its values, some of them ahead of it. Activity calls are given as the source filed them. The calls are words filed in the database; no cut-off is given here.
Assays:
MCF7 [1] = test: Inhibitory concentration against MCF-7 cell line; format: functional, cell-based; conditions: Homo sapiens
How it was run: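 MCF-7 cells maintained in RPMI-1640 with 5% FCS at 37 °C under 5% CO2. Test material came from dilution plates prepared from the one-pot Ugi synthesis plates. Each sample was screened at five concentrations, and an approximate IC50 was estimated from the results.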

MCF7 [2] = test: Compound was tested for cytotoxicity against MCF-7 cell line; Active; format: functional, cell-based; conditions: Homo sapiens
HCT-116 = test: Cytotoxicity against HCT 116 cell line; format: functional, cell-based; conditions: Homo sapiens
Staphylococcus aureus = test: Compound ( at <100 uM) was tested for growth inhibition against Staphylococcus aureus; format: functional
Bacillus subtilis = test: Compound ( at <100 uM) was tested for growth inhibition against Bacillus subtilis; format: functional
Candida albicans = test: Compound ( at <100 uM) was tested for growth inhibition against Candida albicans; format: functional

- IC50 (MCF7 [1]): 4.1 µM
SMILES: CC(=O)NCC(=O)N(CCc1c[nH]c2ccccc12)CC(=O)N/C=C\c1c[nH]c2ccccc12

SMILES: CC(=O)NCC(=O)N(CCCCCO)C1(C(=O)N/C=C\c2c[nH]c3cc(OCc4ccccc4)ncc23)CCN(Cc2ccccc2)CC1
- Cytotoxicity (MCF7 [2]): Active

SMILES: O=C(/C=C/c1c[nH]c2ccccc12)N/C=C/c1c[nH]c2ccccc12 [CHONDRIAMIDE A]
- IC50 (HCT-116): 16 µg/mL (≈ 48.9 µM)

SMILES: CC(=O)N[C@H](CC(C)C)C(=O)N(CCc1c[nH]c2ccccc12)CC(=O)N/C=C\c1c[nH]c2cc(OCc3ccccc3)ncc12
- Inhibition (Staphylococcus aureus): 100%
- Inhibition (Bacillus subtilis): 100%

SMILES: CC(=O)N[C@H](CC(C)C)C(=O)N(C)C(Cc1ccccc1)C(=O)N/C=C\c1c[nH]c2cc(OCc3ccccc3)ncc12 (stereo partly specified)
- Inhibition (Candida albicans): 100%

- IC50 (MCF7 [1]): 49.9 µM
SMILES: CC(=O)N[C@H](CC(C)C)C(=O)N(CCc1c[nH]c2ccccc12)CC(=O)N/C=C\c1c[nH]c2ccccc12

SMILES: CC(=O)NCC(=O)N(CCCCCO)C1(C(=O)N/C=C\c2c[nH]c3ccccc23)CCN(Cc2ccccc2)CC1
- Inhibition (Candida albicans): 100%

SMILES: CC(=O)N[C@H](CC(C)C)C(=O)N(CCCCCO)C1(C(=O)N/C=C\c2c[nH]c3cc(OCc4ccccc4)ncc23)CCN(Cc2ccccc2)CC1
- Cytotoxicity (MCF7 [2]): Active

- IC50 (MCF7 [1]): 0.3 µM
SMILES: CC(=O)N[C@H](CC(C)C)C(=O)N(C)C(Cc1ccccc1)C(=O)N/C=C\c1c[nH]c2ccccc12 (stereo partly specified)

SMILES: CC(=O)NCC(=O)N1C(C(=O)N/C=C\c2c[nH]c3ccccc23)CSC1(C)C (stereo unspecified)
- Inhibition (Candida albicans): 100%

SMILES: CC(=O)N[C@H](CC(C)C)C(=O)N1C(C(=O)N/C=C\c2c[nH]c3ccccc23)CSC1(C)C (stereo partly specified)
- Inhibition (Staphylococcus aureus): 100%
- Inhibition (Bacillus subtilis): 100%

SMILES: CC(=O)NC(C(=O)N(C)C(C(=O)N/C=C\c1c(CC=C(C)C)[nH]c2ccccc12)C(C)C)C(C)C (stereo unspecified)
- IC50 (HCT-116): 16 µg/mL (≈ 33.3 µM)

SMILES: CC(=O)NCC(=O)N(CCc1c[nH]c2ccccc12)CC(=O)N/C=C\c1c[nH]c2cc(OCc3ccccc3)ncc12
- Cytotoxicity (MCF7 [2]): Active

SMILES: CC(=O)NCC(=O)N1C(C(=O)N/C=C\c2c[nH]c3cc(OCc4ccccc4)ncc23)CSC1(C)C (stereo unspecified)
- Cytotoxicity (MCF7 [2]): Active

SMILES: CC(=O)N[C@H](CC(C)C)C(=O)N1C(C(=O)N/C=C\c2c[nH]c3cc(OCc4ccccc4)ncc23)CSC1(C)C (stereo partly specified)
- Inhibition (Staphylococcus aureus): 100%
- Inhibition (Bacillus subtilis): 100%
- Cytotoxicity (MCF7 [2]): Active

SMILES: CCC(C)CC(C(=O)N/C=C\c1c[nH]c2ccccc12)N(C)Cc1ccc(O)cc1 (stereo unspecified) [ARAGILAMIDE]
- IC50 (HCT-116): 16 µg/mL (≈ 39.5 µM)

SMILES: CC(=O)NC(CC(C)C)C(=O)N(C)C(Cc1ccccc1)C(=O)N/C=C\c1c[nH]c2ccccc12 (stereo unspecified)
- IC50 (HCT-116): 16 µg/mL (≈ 33.7 µM)

SMILES: CC(=O)N1CCC[C@@H]1C(=O)N(CCc1c[nH]c2ccccc12)CC(=O)N/C=C\c1c[nH]c2cc(OCc3ccccc3)ncc12
- Inhibition (Staphylococcus aureus): 100%
- Inhibition (Bacillus subtilis): 100%

- IC50 (MCF7 [1]): 1.9 µM
SMILES: CC(=O)N1CCCC1C(=O)N(C)C(Cc1ccccc1)C(=O)N/C=C\c1c[nH]c2cc(OCc3ccccc3)ncc12 (stereo unspecified)
- Cytotoxicity (MCF7 [2]): Active

- IC50 (MCF7 [1]): 0.4 µM
SMILES: CC(=O)N1CCC[C@H]1C(=O)N(C1CCCCC1)C1(C(=O)N/C=C\c2c[nH]c3ccccc23)CCCCC1

Reference: ChEMBL document CHEMBL1133254, “One-pot synthesis and biological evaluation of aspergillamides and analogues” (Bioorg Med Chem Lett, 2000)
